From paper PMC6889097 (Virologica Sinica, 2019)
Read-outs that look alike come from different tables or passages of the source. Marks after values point to notes of the source that are not given here.

Tests used:
CXCL10 = test: cells; format: cell-based, human; details: for IC50: Homo sapiens, U-937, read-out: IC50 CXCL10
[1] = system: lethal influenza virus infection; details: mouse, cited from earlier work
Cell viability = format: cell-based, human; details: human; for CC50: U937 cells; for CC50 at 48 h: uninfected U937 cells
How it was run: (§1)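 Uninfected U937 cells, 40,000/well (1 × 10^6 cells/mL) in RPMI 1640 + 10% FBS, were incubated with serially diluted test compound in 384-well plates for 48 h at 37 ℃/5% CO2. After the plates were spun at 500 ×g for 3 min, supernatant was replaced with medium containing 20% MTS reagent for 1 h at 37 ℃. OD490 was read against reference OD630, and CC50 was derived.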

CCL2 = test: cells; format: cell-based, human; details: for IC50: Homo sapiens
[2] = system: A/PuertoRico/8/1934 (H1N1) influenza virus; test: microbe, parasite or virus in culture; format: cell-based, influenza virus A/PuertoRico/8/1934 (H1N1)
U937 cells = test: Cell viability; format: cell-based, human; details: 50% cytotoxic concentration, MTS assay, U937 cells; validation panel (Table 2)
How it was run: as §1

[3] = Influenza A virus, H1N1, U-937, read-out: IC50 NA

Question: Which results are given for `CC[C@@H]1/C=C(\C)C[C@H](C)C[C@H](OC)[C@H]2O[C@@](O)(C(=O)C(=O)N3CCCC[C@H]3C(=O)O[C@H](/C(C)=C/[C@@H]3CC[C@@H](O)[C@H](OC)C3)[C@H](C)[C@@H](O)CC1=O)[C@H](C)C[C@@H]2OC` [Ascomycin, ascomycin]?
Answer: IC50 (CXCL10): 9.9 µM; In vivo: the protective effect of mice from lethal influenza infection [1]: +; CC50 (Cell viability): 62 µM; IC50 (CCL2; U-937, read-out: IC50 CCL2): 8.1 µM; antiviral effect in the U937 cell model (result in words) [2]: antiviral effects; IC50 [2, 3]: 21.3 µM

Question: With `Cc1nc(Nc2ncc(C(=O)Nc3c(C)cccc3Cl)s2)cc(N2CCN(CCO)CC2)n1` [Dasatinib] as the molecule, how does the CC50 at 48 h (Cell viability) read?
Answer: > 90 µM

Question: What does the source list for `Cc1ccc(-c2ncc(Cl)cc2-c2ccc(S(C)(=O)=O)cc2)cn1` [Etoricoxib, etoricoxib]?
Answer: IC50 CXCL10 (CXCL10): – (key: –: lower than 50% inhibition or not effective); effect on the production of CXCL10 in U937 cell model (result in words) (CXCL10): no inhibitory effect; reported effect on survival rate of influenza-infected mice ([1]; in vivo): no improvement on the survival rate; In vivo: the protective effect of mice from lethal influenza infection [1]: ±^j; CC50 (Cell viability): > 50 µM; IC50 CCL2 (CCL2): – (key: –: lower than 50% inhibition or not effective); effect on the production of CCL2 in U937 cell model (result in words) (CCL2): no inhibitory effect; IC50 NA [2]: – (key: –: lower than 50% inhibition or not effective)

Question: For `CC(C)n1c(/C=C/C(O)CC(O)CC(=O)O)c(-c2ccc(F)cc2)c2ccccc21` (stereo not shown) [Fluvastatin], which CC50 at 48 h (Cell viability) is on record?
Answer: > 90 µM

Question: Which IC50 (CXCL10) does the source give for `C=CC(=O)N1CCC[C@@H](n2nc(-c3ccc(Oc4ccccc4)cc3)c3c(N)ncnc32)C1` [Ibrutinib, ibrutinib] here?
Answer: 0.96 µM

Question: And the “reported effect on survival rate of influenza-infected mice” value (from here on “reported effect on survival rate”) ([1]; in vivo)?
Answer: improve the survival rate and pathology

Question: What about the “reported protection of mice from lethal influenza infection” value ([1]; in vivo) of the same molecule?
Answer: protect mice from lethal influenza infection

Question: And the “In vivo: the protective effect of mice from lethal influenza infection” value (shortened to “In vivo: the protective effect of mice”) [1]?
Answer: +^i

Question: And the CC50 (Cell viability)?
Answer: 26.5 µM

Question: What about the IC50 (CCL2; U-937, read-out: IC50 CCL2) of the same molecule?
Answer: 0.62 µM

Question: And the “IC50 NA” value [2]?
Answer: –^h (key: –: lower than 50% inhibition or not effective)

Question: For `CC(C)Cc1ccc(C(C)C(=O)O)cc1` (stereo not shown) [Ibuprofen, ibuprofen], which “IC50 CXCL10” value (CXCL10) is on record?
Answer: – (key: –: lower than 50% inhibition or not effective)

Question: And the “effect on the production of CXCL10 in U937 cell model (result in words)” value (CXCL10)?
Answer: no inhibitory effect

Question: What about the CC50 (Cell viability) of the same molecule?
Answer: > 50 µM

Question: What about the “IC50 CCL2” value (CCL2) of the same molecule?
Answer: – (key: –: lower than 50% inhibition or not effective)

Question: And the “effect on the production of CCL2 in U937 cell model (result in words)” value (CCL2)?
Answer: no inhibitory effect

Question: And the “IC50 NA” value [2]?
Answer: – (key: –: lower than 50% inhibition or not effective)

Question: With `C[C@H]1COc2c(N3CCN(C)CC3)c(F)cc3c(=O)c(C(=O)O)cn1c23` [Levofloxacin] as the molecule, how does the “reported survival rate in mice infected with the H1N1 PR8 virus” value ([1]; in vivo) read?
Answer: increased the survival rate

Question: And the CC50 at 48 h (Cell viability)?
Answer: > 90 µM

Question: What about the IC50 (CCL2; U-937, 48 h, read-out: IC50 CCL2) of the same molecule?
Answer: ≤ 10 µM

Question: Which “IC50 CXCL10” value (CXCL10) does the source give for `CCOC(=O)C1=C[C@@H](OC(CC)CC)[C@H](NC(C)=O)[C@@H](N)C1` [Oseltamivir] here?
Answer: – (key: –: lower than 50% inhibition or not effective)

Question: And the “In vivo: the protective effect of mice” value [1]?
Answer: +

Question: And the CC50 (U937 cells)?
Answer: > 100 µM

Question: And the “IC50 CCL2” value (CCL2)?
Answer: – (key: –: lower than 50% inhibition or not effective)

Question: What about the “antiviral effect in the U937 cell model (result in words)” value [2] of the same molecule?
Answer: antiviral effects

Question: And the IC50 ([2]; read-out: IC50 NA)?
Answer: 0.58 µM

Question: Which IC50 (CXCL10) does the source give for `CC(C)Oc1ccc(-c2nc(-c3cccc4c3CC[C@@H]4NCCO)no2)cc1C#N` [Ozanimod, ozanimod] here?
Answer: 10.7 µM

Question: What about the “reported effect on survival rate” value ([1]; in vivo) of the same molecule?
Answer: improve the survival rate and pathology

Question: And the “In vivo: the protective effect of mice” value [1]?
Answer: +

Question: And the CC50 (Cell viability)?
Answer: 26 µM

Question: What about the IC50 (CCL2; U-937, read-out: IC50 CCL2) of the same molecule?
Answer: 7.7 µM

Question: What about the “IC50 NA” value [2] of the same molecule?
Answer: – (key: –: lower than 50% inhibition or not effective)

Question: Which CC50 at 48 h (Cell viability) does the source give for `O=C(O)C[C@H](O)C[C@H](O)/C=C/c1c(C2CC2)nc2ccccc2c1-c1ccc(F)cc1` [Pitavastatin] here?
Answer: > 90 µM

Question: For `CNCCCC1c2ccccc2C=Cc2ccccc21` [Protriptyline], which CC50 at 48 h (Cell viability) is on record?
Answer: > 90 µM

Question: What does the source list for `NC(=O)c1ncn([C@@H]2O[C@H](CO)[C@@H](O)[C@H]2O)n1` [Ribavirin]?
Answer: IC50 CXCL10 (CXCL10): – (key: –: lower than 50% inhibition or not effective); CC50 (Cell viability): > 160 µM; IC50 CCL2 (CCL2): – (key: –: lower than 50% inhibition or not effective); antiviral effect in the U937 cell model (result in words) [2]: antiviral effects; IC50 [2, 3]: 26.2 µM

Question: For `CN(CCOc1ccc(CC2SC(=O)NC2=O)cc1)c1ccccn1` (stereo not shown) [Rosiglitazone, rosiglitazone], which “IC50 CXCL10” value (CXCL10) is on record?
Answer: – (key: –: lower than 50% inhibition or not effective)

Question: And the “reported effect on survival rate” value ([1]; in vivo)?
Answer: improve the survival rate and pathology

Question: And the “In vivo: the protective effect of mice” value [1]?
Answer: +

Question: What about the CC50 (Cell viability) of the same molecule?
Answer: > 100 µM

Question: And the “IC50 CCL2” value (CCL2)?
Answer: – (key: –: lower than 50% inhibition or not effective)

Question: What about the “IC50 NA” value [2] of the same molecule?
Answer: – (key: –: lower than 50% inhibition or not effective)

Question: For `CCC(C)(C)C(=O)O[C@H]1C[C@@H](C)C=C2C=C[C@H](C)[C@H](CC[C@@H]3C[C@@H](O)CC(=O)O3)[C@H]21` [Simvastatin], which CC50 at 48 h (Cell viability) is on record?
Answer: 66.8 µM

Question: Which IC50 (CXCL10) does the source give for `CCOC(=O)N[C@@H]1CC[C@@H]2[C@@H](C1)C[C@H]1C(=O)O[C@H](C)[C@H]1[C@H]2/C=C/c1ccc(-c2cccc(F)c2)cn1` [Vorapaxar, vorapaxar] here?
Answer: 13.3 µM

Question: What about the “reported effect on survival rate” value ([1]; in vivo) of the same molecule?
Answer: improve the survival rate and pathology

Question: And the “In vivo: the protective effect of mice” value [1]?
Answer: +

Question: And the CC50 (Cell viability)?
Answer: > 80 µM

Question: And the IC50 (CCL2; U-937, read-out: IC50 CCL2)?
Answer: 5.2 µM

Question: And the “IC50 NA” value [2]?
Answer: – (key: –: lower than 50% inhibition or not effective)
